# NR3A LBD binder: modulators (binders) of human NR3A ligand-binding domain; NR3A LBD differential scanning fluorimetry, Tm shift; 0% = protein alone, 100% = glycine-bound protein; Tm shift relative to glycine control, % at 25 µM; hit rate 2.5% among 340,000; AID 1259313;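 active = melting temperature shift of at least 10% of the positive control shift, at one fixed dose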
# MPTP block: blocks calcium-induced mitochondrial swelling; isolated mouse mitochondria, Ca2+ swelling absorbance, 30 min; AID 602449; hit rate 1.4% among 360,000; inhibition, % at 10 µM;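 active = inhibition of 50% or more, scaled per plate between neutral and stimulator controls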
# SENP1 inh: SENP1 (human) catalytic domain inhibition; hit rate 0.21% among 360,000; AID 624204; inhibition, % at 10 µM; recombinant SENP1 catalytic domain, CyPet-SUMO1-YPet FRET cleavage; Q9P0U3;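 active = inhibition at least 30% at 10 µM, raw YFP signal under a set limit, fluorescence ratio 0.5 to 1.5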
# Target sequence (Q9P0U3 419-644 limits assumed): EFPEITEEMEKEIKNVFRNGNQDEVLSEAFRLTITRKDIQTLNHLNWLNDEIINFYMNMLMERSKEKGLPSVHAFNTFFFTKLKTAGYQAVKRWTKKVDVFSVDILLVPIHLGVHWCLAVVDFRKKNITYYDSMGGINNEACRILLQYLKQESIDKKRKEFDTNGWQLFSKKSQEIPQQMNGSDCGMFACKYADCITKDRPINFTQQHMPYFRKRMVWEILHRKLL
#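 System: Recombinant human SENP1 catalytic domain, His6-tagged | Incubation: Enzyme reaction for 50 min at room temperature, dark | Medium: Tris pH 8 with BME, BSA, NP40 and catalase | Also added: 25 nM SUMO1 FRET substrate | Compound: 10 µM single point, 0.5% DMSO | Measured by: FRET fluorescence in CFP and YFP emission channels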
# EBI2 block: blocks human EBI2 receptor beta-arrestin signaling | P32249 | EBI2 beta-arrestin recruitment, luminescence, 7a,25-OHC stimulated | inhibition, % at 5 µM | hit rate 0.81% among 360,000 | AID 651636; in the data active = inhibition above about 38%;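 note: enzyme fragment complementation signal reports receptor beta-arrestin coupling in cells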
# Target sequence (P32249 whole entry, looked up, the tested form may be a part): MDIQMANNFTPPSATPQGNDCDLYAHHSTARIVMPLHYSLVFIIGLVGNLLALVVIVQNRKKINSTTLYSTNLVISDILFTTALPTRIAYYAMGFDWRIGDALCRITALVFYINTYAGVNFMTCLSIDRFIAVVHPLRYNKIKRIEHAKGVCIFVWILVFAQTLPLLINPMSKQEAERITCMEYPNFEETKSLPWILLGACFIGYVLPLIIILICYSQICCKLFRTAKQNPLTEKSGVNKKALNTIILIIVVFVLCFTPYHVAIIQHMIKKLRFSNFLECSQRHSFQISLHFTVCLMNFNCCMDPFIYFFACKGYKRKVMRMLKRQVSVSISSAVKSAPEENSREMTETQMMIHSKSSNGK
# MPTP counter: Rhodamine 123 counter-screen of mitochondrial pore hits; shares compounds with MPTP block; isolated mitochondria, membrane potential, Rhodamine 123 fluorescence; inhibition, % at 10 µM; hit rate 78% among 5,000; AID 624504; in the data active = inhibition above about 22%
# MPTP abs DR: dose response confirmation of mitochondrial permeability transition pore inhibitors; AID 651561; shares compounds with MPTP block; IC50, µM; hit rate 58% among 780; isolated mitochondria swelling, absorbance; in the data active = IC50 below about 20 µM
# MPTP counter DR: counter-screen for mitochondrial permeability transition pore inhibitors, dose response; IC50, µM; isolated mitochondria counterscreen, fluorescence read-out; AID 651564; hit rate 49% among 780; shares compounds with MPTP block; in the data active = IC50 below about 80 µM
# Hits are given with their value; – = inactive; · = not tested or not shown. Hits are enriched below; roughly 4.4% of the tested compounds scored in any of these assays.
SMILES,NR3A LBD binder,MPTP block,SENP1 inh,EBI2 block,MPTP counter,others
Cc1ccc(/C=N/NC(=O)CN2CCN(Cc3ccccc3Cl)CC2)o1,–,–,–,–,·,
O=C(CSc1ccc(F)cc1)NC(=O)NCc1ccccc1,–,–,–,–,·,
Cc1ccc(C)c(S(=O)(=O)Nc2ccccc2C(=O)Nc2ccccc2N2CCOCC2)c1,–,–,–,–,·,
O=C(Nc1ccccc1N1CCOCC1)c1ccccc1NS(=O)(=O)c1ccc(F)cc1,–,–,–,–,·,
S=C(NCc1ccc(Cl)cc1)NC1CCN(Cc2ccccc2)CC1,–,71.0,–,–,24.4,
C=CC[n+]1c(-c2ccc(OCC)cc2)csc1NNC(=O)Nc1ccccc1,–,65.8,–,–,78.7,
CC(=O)Nc1cccc(NC(=O)CSc2ccc(C(F)(F)F)cc2[N+](=O)[O-])c1,–,–,–,–,·,
O=C(COC(=O)C1=COCCO1)NC(=O)c1ccc(OC(F)F)cc1,–,–,–,–,·,
CCOC(=O)c1sc(NC(=O)CSc2n[nH]c(-c3ccncc3)n2)c(C#N)c1C,–,77.2,–,–,79.9,
COc1ccc(NS(=O)(=O)c2ccc3oc(SCc4ccc(F)cc4)nc3c2)cc1,12.6,60.0,–,–,50.0,
CCOC(=O)/C(C#N)=N/Nc1ccc(S(=O)(=O)N2CCc3ccccc32)cc1,23.8,89.2,–,–,88.8,
O=C(/C=C/c1ccc(F)cc1)NCc1cccs1,–,–,–,–,·,
CC(C)c1ccc(NC(=O)C2C3C=CC4(O3)C2C(=O)N(CCCN2CCCCC2)C4C(=O)NC2CCCCC2)cc1 (stereo not drawn),–,–,–,–,·,
N#CC(/C(=N/S(=O)(=O)c1cccs1)c1ccccc1)c1nc2ccccc2[nH]1 (stereo not drawn),–,66.0,–,–,71.9,
Cc1ccccc1NC(=O)Nc1ccc(C(F)(F)F)cc1,–,79.5,–,–,87.0,
COc1ccc(Nc2cc(C)nc(N3CCN(C(=O)c4ccc5c(c4)OCO5)CC3)n2)cc1,–,–,–,–,·,
CCC(=O)Nc1nnc(SCC(=O)NC2CCCC2)s1,–,–,–,–,·,
CN(C)S(=O)(=O)c1cccc(NC(=S)Nc2ccc(Cl)cc2Cl)c1,–,90.5,–,–,93.3,
CCC(CO)NCc1ccc(OCC(=O)Nc2cccc(C(F)(F)F)c2)c(OC)c1 (stereo not drawn),–,58.3,–,–,–,MPTP abs DR=17.2;MPTP counter DR=–
Cc1ccccc1-c1cc(C(=O)Nc2sc(C(=O)OC(C)C)c(C)c2C#N)c2ccccc2n1,–,90.7,–,–,78.7,
CC(Sc1cccc[n+]1[O-])C(=O)Nc1cccc([N+](=O)[O-])c1 (stereo not drawn),–,–,–,–,·,
COc1ccc(C2CC(=O)c3cnc(NC(=O)c4ccccc4OC)nc3C2)c(OC)c1 (stereo not drawn),–,–,–,–,·,
Cc1cc(NCCCCO)n2c(nc3ccccc32)c1C#N,–,–,–,–,·,
CCn1nc(C)c(CNC(=O)c2cc(COc3ccc(F)cc3Cl)on2)c1C,–,52.6,–,–,36.3,
CCN(CC)CCn1c(=N)n(CCOc2ccccc2)c2ccccc21,–,78,–,–,–,MPTP abs DR=–;MPTP counter DR=33
SMILES,NR3A LBD binder,MPTP block,SENP1 inh,EBI2 block,MPTP counter,others
COc1cccc(CNc2cnc3ccccc3c2)c1O,–,62,–,–,62,
Oc1c(Cl)cc(Cl)cc1C1=NNC(c2ccc(Cl)cc2)C1 (stereo not drawn),–,67.7,–,–,30.4,
CCSc1ncnc2c1sc1nc3c(cc12)COC(C)(C)C3,–,–,–,–,·,
N#Cc1c(Cl)cccc1Oc1ccc(S(=O)(=O)Nc2ccccc2)cc1,–,–,–,–,·,
CCN1C(=O)/C(=C2\SC(=S)N(NC(=O)c3cccnc3)C2=O)c2ccccc21,–,–,–,–,·,
C/C=C/c1c(F)c(F)c(Oc2ccc(C(=O)O)cc2)c(F)c1F,–,–,–,–,·,
COc1ccc(C(=O)N/C(=C/c2ccccc2F)C(=O)NCCN2CCOCC2)cc1OC,–,–,–,–,·,
COc1ccccc1NC(=O)c1c(Nc2ccccc2F)sc(C(=O)Nc2cccc(Cl)c2)c1N,28.6,78.4,–,–,46.1,
[O-][n+]1c2c(c3c4non(O)c4ccc31)CCCC2,–,95.7,–,–,83.3,
CCOC(=O)c1ccc(NC(=S)NCc2ccc(F)cc2)cc1,–,88.3,–,–,81.9,
CCOCCCn1c(=NC(=O)c2ccco2)c(C(=O)OCC)cc2c(=O)n3cccc(C)c3nc21,–,–,–,–,·,
O=C(c1cccc(S(=O)(=O)N2CCN(c3ccccc3)CC2)c1)N1CCCC(C(F)(F)F)C1 (stereo not drawn),–,68,–,–,71,
CCOC(=O)c1ccc(NC(=S)NCc2ccco2)cc1,–,65.0,–,–,72.2,
O=C(Nc1cc([N+](=O)[O-])ccc1Cl)C(Sc1ccccc1)c1ccccc1 (stereo not drawn),–,–,–,–,·,
CCOC(=O)c1ccc(NC(=S)NCc2ccc(S(N)(=O)=O)cc2)cc1,–,–,–,–,·,
COC(=O)c1ccn(Cc2ccccc2Cl)n1,–,–,–,–,·,
CC1(C(=O)NS(=O)(=O)Cc2ccccc2)CCN1C(=O)Cc1ccccc1 (stereo not drawn),·,–,–,–,·,
COc1ccc(-c2nc(-c3ccc4c(c3)OCO4)[nH]c2-c2ccc(OC)cc2)cc1,–,69,–,48,69,
O=C(C=Cc1cccc(O)c1)c1ccccc1O,–,–,–,–,·,
NS(=O)(=O)c1ccc(N/N=C/c2ccccc2C(=O)O)c([N+](=O)[O-])c1,–,–,–,–,·,
COCCNC(=O)C1CCCN(C(=O)/C=C/c2ccccc2)CC1 (stereo not drawn),·,–,–,–,·,
CC1(C)CC(=O)C(C2C3=C(CC(C)(C)CC3=O)Oc3c(Br)cc(Br)cc32)=C(O)C1 (stereo not drawn),–,82.0,–,–,94.7,
Cc1ccc(-c2cc(-c3ccccc3[N+](=O)[O-])[nH]n2)c(O)c1,–,–,–,–,·,
COc1ccc(-c2csc(/C(C#N)=C\c3ccc(O)c([N+](=O)[O-])c3)n2)cc1OC,–,98.9,–,–,49.8,
CC(C)(C)c1ccc(N/N=C(\C#N)S(=O)(=O)C(C)(C)C)cc1,–,86,–,–,86,
Cc1cc(C(C)(C)C)ccc1OCCOCCN1CCCC1,–,53.7,–,–,–,MPTP abs DR=12.1;MPTP counter DR=24.2
Clc1ccc(/C(Cc2nc3ccccc3[nH]2)=N\Nc2ccccc2)cc1,–,85.9,–,–,69.7,
CCOC(=O)c1cnc(SCC(=O)Nc2ccc(NC(C)=O)c(OC)c2)nc1N,–,–,–,–,·,
ON=C1CCN(c2ncc(C(F)(F)F)cc2Cl)CC1,–,–,–,–,·,
O=C(O)c1cc(S(=O)(=O)NCCOc2ccccc2)ccc1Cl,–,–,–,–,·,
